Test results published in ChEMBL document CHEMBL2407075, “Sulphonamido-quinoxalines: search for anticancer agent” (Eur J Med Chem, 2013).

Columns and labels:
Type in all cases: functional
KM12 = test: Growth inhibition of human KM12 cells at 10 uM after 48 hrs by sulforhodamine B assay; settings: KM12, 48 h, read-out: GI
Outline: (§1)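 Single-dose screen at 10 µM across the NCI 60 panel. Cells in RPMI 1640 with 5% FBS and 2 mM L-glutamine, plated at 5000–40,000/well and preincubated 24 h at 37 °C, 5% CO2. Drug in DMSO, 48 h exposure. Fixed with TCA, stained with SRB, A515 read. Percent growth is taken relative to untreated control, and inhibition is 100 minus growth.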

NCI-H460 = test: Growth inhibition of human NCI-H460 cells at 10 uM after 48 hrs by sulforhodamine B assay; settings: NCI-H460, 48 h, read-out: GI; outline: as §1
SK-MEL-5 = test: Growth inhibition of human SK-MEL-5 cells at 10 uM after 48 hrs by sulforhodamine B assay; settings: SK-MEL-5, 48 h, read-out: GI; outline: as §1
SF-539 = test: Growth inhibition of human SF539 cells at 10 uM after 48 hrs by sulforhodamine B assay; settings: SF-539, 48 h, read-out: GI; outline: as §1
SNB-75 = test: Growth inhibition of human SNB75 cells at 10 uM after 48 hrs by sulforhodamine B assay; settings: SNB-75, 48 h, read-out: GI; outline: as §1
COLO 205 = test: Growth inhibition of human COLO205 cells at 10 uM after 48 hrs by sulforhodamine B assay; settings: COLO 205, 48 h, read-out: GI
Outline: (§2)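 Single-dose NCI-60 prescreen at 10 µM for 48 h at 37 °C and 5% CO2, using cells grown in RPMI 1640 with 5% FBS and 2 mM glutamine. Protein was measured by SRB after TCA fixation: 10% final for adherent lines, 16% for suspension lines. Absorbance was read at 515 nm. Percent growth inhibition was obtained by subtracting percent growth from 100.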

SW-620 = test: Growth inhibition of human SW620 cells at 10 uM after 48 hrs by sulforhodamine B assay; settings: SW-620, 48 h, read-out: GI; outline: as §1
OVCAR-5 = test: Growth inhibition of human OVCAR5 cells at 10 uM after 48 hrs by sulforhodamine B assay; settings: OVCAR-5, 48 h, read-out: GI; outline: as §1
CAKI-1 = test: Growth inhibition of human CAKI-1 cells at 10 uM after 48 hrs by sulforhodamine B assay; settings: CAKI-1, 48 h, read-out: GI; outline: as §2
HOP-62 = test: Growth inhibition of human HOP62 cells at 10 uM after 48 hrs by sulforhodamine B assay; settings: HOP-62, 48 h, read-out: GI
Outline: (§3)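 NCI-60 one-dose primary screen at a single 10 µM concentration. Cells in RPMI 1640 with 5% FBS, preincubated 24 h at 37 °C, 5% CO2. Drug exposure 48 h, then TCA fixation, SRB staining and absorbance at 515 nm. Percent growth calculated against time-zero and untreated control wells, then converted to percent growth inhibition.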

MDA-MB-468 = test: Growth inhibition of human MDA-MB-468 cells at 10 uM after 48 hrs by sulforhodamine B assay; settings: MDA-MB-468, 48 h, read-out: GI; outline: as §1
TK-10 = test: Growth inhibition of human TK10 cells at 10 uM after 48 hrs by sulforhodamine B assay; settings: TK-10, 48 h, read-out: GI; outline: as §1
Malme-3M = test: Growth inhibition of human MALME-3M cells at 10 uM after 48 hrs by sulforhodamine B assay; settings: read-out: GI; outline: as §1
HL-60(TB) = test: Growth inhibition of human HL-60(TB) cells at 10 uM after 48 hrs by sulforhodamine B assay; settings: HL-60, 48 h, read-out: GI
Outline: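 Single-dose NCI-60 primary screen at 10 µM, 48 h exposure, SRB read-out. Growth percentage of treated versus untreated cells was recorded and given as percent inhibition by subtraction.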

HCT-116 = test: Growth inhibition of human HCT116 cells at 10 uM after 48 hrs by sulforhodamine B assay; settings: HCT-116, 48 h, read-out: GI; outline: as §3
MDA-MB-231 = test: Growth inhibition of human MDA-MB-231 cells at 10 uM after 48 hrs by sulforhodamine B assay; settings: MDA-MB-231, 48 h, read-out: GI; outline: as §1
SK-OV-3 = test: Growth inhibition of human SKOV3 cells at 10 uM after 48 hrs by sulforhodamine B assay; settings: SK-OV-3, 48 h, read-out: GI; outline: as §1
[1] = Growth inhibition of human EKVX cells at 10 uM after 48 hrs by sulforhodamine B assay; settings: read-out: GI; outline: as §3
UO-31 = test: Growth inhibition of human UO31 cells at 10 uM after 48 hrs by sulforhodamine B assay; settings: UO-31, 48 h, read-out: GI; outline: as §1
K562 = test: Growth inhibition of human K562 cells at 10 uM after 48 hrs by sulforhodamine B assay; settings: K562, 48 h, read-out: GI; outline: as §1
ACHN = test: Growth inhibition of human ACHN cells at 10 uM after 48 hrs by sulforhodamine B assay; settings: read-out: GI; outline: as §2
SK-MEL-2 = test: Growth inhibition of human SK-MEL-2 cells at 10 uM after 48 hrs by sulforhodamine B assay; settings: SK-MEL-2, 48 h, read-out: GI; outline: as §1
CCRF-CEM = test: Growth inhibition of human CCRF-CEM cells at 10 uM after 48 hrs by sulforhodamine B assay; settings: read-out: GI; outline: as §2
NCI-H322M = test: Growth inhibition of human NCI-H322M cells at 10 uM after 48 hrs by sulforhodamine B assay; settings: read-out: GI; outline: as §1
SN12C = test: Growth inhibition of human SN12C cells at 10 uM after 48 hrs by sulforhodamine B assay; settings: read-out: GI; outline: as §1
OVCAR-8 = test: Growth inhibition of human OVCAR8 cells at 10 uM after 48 hrs by sulforhodamine B assay; settings: OVCAR-8, 48 h, read-out: GI; outline: as §1
MOLT-4 = test: Growth inhibition of human MOLT4 cells at 10 uM after 48 hrs by sulforhodamine B assay; settings: MOLT-4, 48 h, read-out: GI; outline: as §1
[2] = Growth inhibition of human HCC2998 cells at 10 uM after 48 hrs by sulforhodamine B assay; settings: HCC 2998, 48 h, read-out: GI; outline: as §3
SF-295 = test: Growth inhibition of human SF295 cells at 10 uM after 48 hrs by sulforhodamine B assay; settings: SF-295, 48 h, read-out: GI; outline: as §1
SF-268 = test: Growth inhibition of human SF268 cells at 10 uM after 48 hrs by sulforhodamine B assay; settings: SF-268, 48 h, read-out: GI; outline: as §1
NCI-H23 = test: Growth inhibition of human NCI-H23 cells at 10 uM after 48 hrs by sulforhodamine B assay; settings: NCI-H23, 48 h, read-out: GI; outline: as §1
SK-MEL-28 = test: Growth inhibition of human SK-MEL-28 cells at 10 uM after 48 hrs by sulforhodamine B assay; settings: SK-MEL-28, 48 h, read-out: GI; outline: as §1
SR = test: Growth inhibition of human SR cells at 10 uM after 48 hrs by sulforhodamine B assay; settings: read-out: GI; outline: as §1

`O=C(NS(=O)(=O)c1ccc2nc(-c3ccccc3)c(-c3ccccc3)nc2c1)c1ccccc1` showed an inhibition of growth at 10 µM (KM12) of 21%, an inhibition of growth at 10 µM (NCI-H460) of 32% and an inhibition of growth at 10 µM (SK-MEL-5) of 48.9%. It also gave an inhibition of growth at 10 µM (SF-539) of 3.89%, an inhibition of growth at 10 µM (SNB-75) of 34.7% and an inhibition of growth at 10 µM (COLO 205) of 19.5%. It also gave an inhibition of growth at 10 µM (SW-620) of 17.4%, an inhibition of growth at 10 µM (OVCAR-5) of 8.43% and an inhibition of growth at 10 µM (CAKI-1) of 7.22%. For the same compound, the inhibition of growth at 10 µM (HOP-62) was 2.87%, the inhibition of growth at 10 µM (MDA-MB-468) was 40.2% and the inhibition of growth at 10 µM (TK-10) was 2.54%. It also gave an inhibition of growth at 10 µM (Malme-3M) of 7.67%, an inhibition of growth at 10 µM (HL-60(TB)) of 49.4% and an inhibition of growth at 10 µM (HCT-116) of 36.7%. It also gave an inhibition of growth at 10 µM (MDA-MB-231) of 28.5%, an inhibition of growth at 10 µM (SK-OV-3) of 12.8% and an inhibition of growth at 10 µM [1] of 26.5%. For the same compound, the inhibition of growth at 10 µM (UO-31) was 15.2%, the inhibition of growth at 10 µM (K562) was 45.8% and the inhibition of growth at 10 µM (ACHN) was 11.8%. It also gave an inhibition of growth at 10 µM (SK-MEL-2) of 15.8%, an inhibition of growth at 10 µM (CCRF-CEM) of 41.3% and an inhibition of growth at 10 µM (NCI-H322M) of 20.9%. For the same compound, the inhibition of growth at 10 µM (SN12C) was 17.4%, the inhibition of growth at 10 µM (OVCAR-8) was 8.02% and the inhibition of growth at 10 µM (MOLT-4) was 44.9%. The inhibition of growth at 10 µM [2] was 15.3%, the inhibition of growth at 10 µM (SF-295) was 21% and the inhibition of growth at 10 µM (SF-268) was 6.89%. The inhibition of growth at 10 µM (NCI-H23) was 19.6%, the inhibition of growth at 10 µM (SK-MEL-28) was 7.63% and the inhibition of growth at 10 µM (SR) was 71.1%.
